Experimental data: ChEMBL document CHEMBL4725483, “Simultaneous Inhibition of SIRT2 Deacetylase and Defatty-Acylase Activities via a PROTAC Strategy” (ACS Med Chem Lett, 2020)
Calls of active or inactive are those of the source. The calls are words filed in the database; no cut-off is given here.

How the values were obtained:
[1] = molecular target: T1, Protein cereblon/NAD-dependent protein deacetylase sirtuin-3, mitochondrial (Homo sapiens) (UniProt Q9NTG7+Q96SW2); assay: Protac activity at CRBN/SIRT3 in human HEK293T cells stably expressing flag-tagged K-Ras4a-G12V assessed as inhibition of SIRT2 defatty-acylation at 1 uM incubated for 48 hrs by immunoblot analysis; assay type: cell-based; conditions: HEK-293T
How it was run: (§1)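 HEK 293T cells stably overexpressing Flag-tagged K-Ras4a-G12V (confirmed by pan-Ras blot) were exposed to 1 μM compound for 48 h. SIRT1, SIRT2 and SIRT3 levels were then read by immunoblot.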

[2] = molecular target: T2, Protein cereblon/NAD-dependent protein deacetylase sirtuin-2 (Homo sapiens) (UniProt Q8IXJ6+Q96SW2); assay: Protac activity at CRBN/SIRT2 in human MCF7 cells assessed as SIRT2 degradation at 25 uM by immunoblot analysis; assay type: cell-based
How it was run: (§2)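 MCF7 cells treated at a fixed concentration (10 or 25 μM) and harvested at several incubation times; SIRT2 level read by immunoblot.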

MCF7 [3] = assay: Cytotoxicity against human MCF7 cells assessed as reduction in cell viability at 1 uM after 72 hrs; assay type: functional, cell-based
[4] = molecular target: T3, NAD-dependent protein deacetylase sirtuin-2 (Homo sapiens, UniProt Q8IXJ6); assay: Inhibition of human SIRT2 defatty-acylation activity using peptide substrate in presence of NAD+ by HPLC analysis
T3 sequence (Q8IXJ6 whole entry): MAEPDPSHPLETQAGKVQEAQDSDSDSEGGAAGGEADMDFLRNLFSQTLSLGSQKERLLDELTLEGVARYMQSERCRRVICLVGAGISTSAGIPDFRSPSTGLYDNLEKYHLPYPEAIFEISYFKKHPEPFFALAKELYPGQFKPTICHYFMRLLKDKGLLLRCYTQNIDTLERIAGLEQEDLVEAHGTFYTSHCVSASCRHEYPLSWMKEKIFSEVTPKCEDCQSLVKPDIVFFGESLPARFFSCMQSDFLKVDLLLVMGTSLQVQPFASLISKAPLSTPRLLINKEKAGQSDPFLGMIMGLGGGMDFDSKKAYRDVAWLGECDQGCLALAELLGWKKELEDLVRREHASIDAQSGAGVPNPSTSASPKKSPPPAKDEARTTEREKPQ

[5] = molecular target: T4, Protein cereblon/NAD-dependent protein deacetylase sirtuin-1 (Homo sapiens) (UniProt Q96EB6+Q96SW2); assay: Protac activity at CRBN/SIRT1 in human BT549 cells assessed as SIRT1 degradation at 5 to 10 uM after 48 hrs by immunoblot analysis; assay type: cell-based; conditions: BT-549, dose microM 5-10, time 48.0 hrs
How it was run: (§3)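 MCF7 or BT-549 cells exposed to inhibitor at the indicated concentrations for 48 h; SIRT1, SIRT2 and SIRT3 levels read by immunoblot.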

[6] = molecular target: T2, Protein cereblon/NAD-dependent protein deacetylase sirtuin-2 (Homo sapiens); assay: Protac activity at CRBN/SIRT2 in human MCF7 cells assessed as inhibition of SIRT2 deacetylation by measuring increase in acetylated-alpha tubulin level at 5 uM measured after 12 hrs by DAPI staining based immunofluorescence microscopic analysis; assay type: cell-based
How it was run: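 MCF7 cells treated for 12 h with 5 or 10 μM, DMSO as control. Acetyl-α-tubulin (K40) was imaged by immunofluorescence, and fluorescence intensity was quantified and normalized to vehicle.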

MDA-MB-231 = assay: Cytotoxicity against human MDA-MB-231 cells assessed as reduction in cell viability at 1 uM after 72 hrs; assay type: functional, cell-based
[7] = molecular target: T5, NAD-dependent protein deacetylase sirtuin-1 (Homo sapiens, UniProt Q96EB6); assay: Inhibition of human SIRT1 deacetylation activity using H3K9Ac as substrate preincubated for 15 mins in presence of NAD+ followed by substrate addition by HPLC analysis
T5 sequence (Q96EB6 whole entry): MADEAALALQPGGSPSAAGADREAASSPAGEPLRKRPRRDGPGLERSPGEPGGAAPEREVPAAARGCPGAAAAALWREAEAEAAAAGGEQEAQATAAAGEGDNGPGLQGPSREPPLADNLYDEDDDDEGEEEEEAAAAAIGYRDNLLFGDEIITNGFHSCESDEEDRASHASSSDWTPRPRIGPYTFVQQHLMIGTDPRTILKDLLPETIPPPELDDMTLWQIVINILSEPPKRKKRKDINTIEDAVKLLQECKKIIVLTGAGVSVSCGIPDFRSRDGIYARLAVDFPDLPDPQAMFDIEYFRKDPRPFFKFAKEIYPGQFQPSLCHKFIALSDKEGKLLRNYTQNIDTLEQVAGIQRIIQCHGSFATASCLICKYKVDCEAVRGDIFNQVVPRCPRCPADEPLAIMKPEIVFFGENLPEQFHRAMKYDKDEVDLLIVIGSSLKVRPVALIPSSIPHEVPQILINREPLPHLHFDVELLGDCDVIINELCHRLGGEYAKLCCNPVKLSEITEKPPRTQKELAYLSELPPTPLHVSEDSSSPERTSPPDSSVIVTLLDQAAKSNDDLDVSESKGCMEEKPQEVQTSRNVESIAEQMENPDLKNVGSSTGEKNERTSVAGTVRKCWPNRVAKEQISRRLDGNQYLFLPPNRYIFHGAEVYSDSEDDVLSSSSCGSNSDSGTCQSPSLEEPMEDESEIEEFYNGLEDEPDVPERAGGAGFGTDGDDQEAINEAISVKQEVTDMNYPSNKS
How it was run: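 In vitro sirtuin reaction mixture with compound at a range of concentrations. Compound was preincubated with NAD+ and the enzyme before the substrate peptide was added. IC50 taken from the concentration series.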

[8] = molecular target: T4, Protein cereblon/NAD-dependent protein deacetylase sirtuin-1 (Homo sapiens); assay: Protac activity at CRBN/SIRT1 in human MCF7 cells assessed as SIRT1 degradation at 5 to 10 uM after 48 hrs by immunoblot analysis; assay type: cell-based; conditions: dose microM 5-10, time 48.0 hrs; how it was run: as §3
MCF7 [9] = assay: Cytotoxicity against human MCF7 cells assessed as reduction in cell viability after 72 hrs; assay type: functional, cell-based
How it was run: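 Cells incubated with compound or thalidomide for 72 h; cell viability read out at the end of exposure.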

[10] = molecular target: T2, Protein cereblon/NAD-dependent protein deacetylase sirtuin-2 (Homo sapiens); assay: Protac activity at CRBN/SIRT2 in human HEK293T cells stably expressing flag-tagged K-Ras4a-G12V assessed as inhibition of SIRT2 defatty-acylation at 1 uM incubated for 48 hrs by immunoblot analysis; assay type: cell-based; conditions: HEK-293T; how it was run: as §1
[11] = molecular target: T2, Protein cereblon/NAD-dependent protein deacetylase sirtuin-2 (Homo sapiens); assay: Protac activity at CRBN/SIRT2 in human MCF7 cells assessed as SIRT2 degradation at 10 uM by immunoblot analysis; assay type: cell-based; conditions: TDE = time-dependent effect; how it was run: as §2
[12] = molecular target: T3, NAD-dependent protein deacetylase sirtuin-2; assay: Inhibition of human SIRT2 defatty-acylation activity using peptide substrate preincubated in presence of NAD+ followed by substrate addition by HPLC analysis
How it was run: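 SIRT2 defatty-acylase reaction with compound at a range of concentrations. Compound was preincubated with NAD+ and SIRT2 before the peptide substrate was added. IC50 derived from the dose series.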

[13] = molecular target: T1, Protein cereblon/NAD-dependent protein deacetylase sirtuin-3, mitochondrial (Homo sapiens); assay: Protac activity at CRBN/SIRT3 in human BT549 cells assessed as SIRT3 degradation at 5 to 10 uM after 48 hrs by immunoblot analysis; assay type: cell-based; conditions: BT-549, dose microM 5-10, time 48.0 hrs; how it was run: as §3
[14] = molecular target: T4, Protein cereblon/NAD-dependent protein deacetylase sirtuin-1 (Homo sapiens); assay: Protac activity at CRBN/SIRT1 in human HEK293T cells assessed as abundance ratio at 5 uM incubated for 16 hrs by TMT global proteomics assay relative to DMSO; assay type: cell-based; conditions: HEK-293T
How it was run: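 HEK 293T cells given 5 μM compound for 16 h. Global proteomics used Tandem Mass Tag labelling, and each sirtuin's abundance is given as a ratio of treated to DMSO-treated cells.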

T4 sequence (Q96SW2 whole entry, looked up, one chain of several): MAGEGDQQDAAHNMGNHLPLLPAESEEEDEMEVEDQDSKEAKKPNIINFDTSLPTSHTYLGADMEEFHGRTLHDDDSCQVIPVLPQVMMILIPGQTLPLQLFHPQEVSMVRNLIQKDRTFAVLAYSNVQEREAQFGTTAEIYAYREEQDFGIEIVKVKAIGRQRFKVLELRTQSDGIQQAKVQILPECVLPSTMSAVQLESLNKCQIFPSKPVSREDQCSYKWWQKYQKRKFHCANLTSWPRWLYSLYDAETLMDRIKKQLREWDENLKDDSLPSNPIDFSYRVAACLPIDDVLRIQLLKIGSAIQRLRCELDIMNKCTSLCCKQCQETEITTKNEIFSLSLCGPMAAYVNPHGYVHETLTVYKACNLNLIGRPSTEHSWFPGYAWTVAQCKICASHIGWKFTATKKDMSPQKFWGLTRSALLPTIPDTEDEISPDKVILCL
T2 sequence (Q96SW2 whole entry, looked up, one chain of several): as above
T1 sequence (Q96SW2 whole entry, looked up): as the sequence (Q96SW2 whole entry, looked up, one chain of several) above
T1 sequence (Q9NTG7 whole entry, looked up): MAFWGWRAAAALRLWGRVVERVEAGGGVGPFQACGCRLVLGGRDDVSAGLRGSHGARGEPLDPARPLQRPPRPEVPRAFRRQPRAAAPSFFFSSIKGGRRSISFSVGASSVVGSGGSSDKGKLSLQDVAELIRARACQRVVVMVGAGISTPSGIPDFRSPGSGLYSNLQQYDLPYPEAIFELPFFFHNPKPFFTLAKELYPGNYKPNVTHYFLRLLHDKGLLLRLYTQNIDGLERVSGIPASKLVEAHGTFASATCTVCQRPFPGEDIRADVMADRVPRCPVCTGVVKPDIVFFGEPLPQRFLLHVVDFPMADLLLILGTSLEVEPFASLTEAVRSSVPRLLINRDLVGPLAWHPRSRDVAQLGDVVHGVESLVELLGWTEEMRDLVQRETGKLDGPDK

CCCCCCCCCCCCCC(=S)NCCCC[C@H](NC(=O)CCOCCOCCOCCOCCNc1cccc2c1C(=O)N(C1CCC(=O)NC1=O)C2=O)C(=O)Nc1ccccc1 (stereo not given in full)
Activity [1]: inactive
Activity [2]: inactive
Activity (MCF7 [3]): inactive
IC50 [4]: > 83 µM
Activity [5]: inactive
Activity [6]: Active
Activity (MDA-MB-231): inactive
IC50 [7]: 41 µM
Activity [8]: inactive
Activity (MCF7 [9]): Active
Activity [10]: Active
Activity [11]: Tde
IC50 [12]: 0.11 µM
Activity [13]: inactive
Activity [14]: inactive
